Published values collected from several papers.

`COc1ccccc1-c1cc(/C=C2\C(=O)Nc3ncc(Br)cc32)cc(Br)c1O` has an EC50 of 2510 nM (Trypanosoma brucei; parasite growth).
With `CC(=O)OCCCn1c(/C=C/c2ccc(C#N)cc2)nc2ccccc2c1=O` the MIC was > 128 µg/mL (Enterococcus faecium; microbial growth, broth dilution; NCTC7171).
For `CC(C)C[C@H](NC(=O)[C@H](Cc1ccccc1)NC(=O)c1cnccn1)B(O)O`, the IC50 was 3.13 nM (MB002; cell growth or viability; 7 days).
With `CC(=O)Nc1cccc(-n2c(=O)n(C3CC3)c(=O)c3c(Nc4ccc(I)cc4F)n(C)c(=O)c(C)c32)c1` the viability was 89.4% (Calu-6; cell growth or viability, resazurin; 390 pM, 72 h).
With `CC1=C(C(=O)Nc2ccc3[nH]ncc3c2)C(c2ccc(F)cc2)NC(c2ccc(C(F)(F)F)nc2)=N1` (stereo not shown) the EC50 was 5010 nM (Trypanosoma brucei; parasite growth).
`COC(=O)Cc1ccc(/C=C/c2nc3ccccc3c(=O)n2-c2cccc(C(=O)O)c2)cc1` has an MIC of > 128 µg/mL (Enterococcus faecium; microbial growth, broth dilution; NCTC7171).
With `COc1cccc(-n2ncc3c(N/N=C/c4ccc(C(=O)NCCN(C)C)cc4)ncnc32)c1` the EC50 was 251 nM (Trypanosoma brucei; parasite growth).
The IC50 of `Oc1nc(-c2ccc(C(F)(F)F)cc2)nc2c1CSCC2` is reported as > 10000 nM (MB002; cell growth or viability; 7 days).
The EC50 of `Nc1ncc(-c2cccc(S(N)(=O)=O)c2)c2scc(-c3ccc(F)c(Cl)c3)c12` is reported as 10000 nM (Trypanosoma brucei; parasite growth).
`CCNc1nc(Nc2cc(F)c(C(=O)N3CCOCC3)cc2OC)ncc1C(F)(F)F` has an IC50 of > 10000 nM (MB002; cell growth or viability; 7 days).
For `O=c1c2cnccc2nc(/C=C/c2ccc(F)cc2)n1-c1cccc(O)c1`, the MIC was > 128 µg/mL (Enterococcus faecium; microbial growth, broth dilution; NCTC7171).
`CO[C@H]1C[C@@H]2CC[C@@H](C)[C@@](O)(O2)C(=O)C(=O)N2CCCC[C@H]2C(=O)O[C@H]([C@H](C)C[C@@H]2CC[C@@H](O)[C@H](OC)C2)CC(=O)[C@H](C)/C=C(\C)[C@@H](O)[C@@H](OC)C(=O)[C@H](C)C[C@H](C)/C=C/C=C/C=C/1C` has an IC50 of 6.5 nM (MB002; cell growth or viability; 7 days).
The MIC of `N#Cc1ccc(/C=C/c2nc3ccccc3c(=O)n2-c2cccc(C(=O)NCCO)c2)cc1` is reported as > 128 µg/mL (Enterococcus faecium; microbial growth, broth dilution; NCTC7171).
